The data set concerns MS2 coat protein. Nature of the data set: apparent Kd, MS2 coat protein; higher = weaker binding; RNA-MaP array; FMN 200 µM where present. The procedure, abridged: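 The apparent Kd is reported as the median of filtered per-cluster binding-curve fits. To get these curves, designs transcribed by stalled E. coli RNA polymerase on Illumina sequencing-chip clusters were titrated with SNAP-549-labelled MS2 coat protein from 0.7 or 1.5 nM, doubling to 3 µM. Titrations were run without and then with constant ligand in 100 mM Tris-HCl pH 7.5, 80 mM KCl, 4 mM MgCl2, BSA, DTT, yeast tRNA and Tween-20, and green signal was normalised to red-channel RNA signal and control-cluster median Fmax.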

Where [1] appears, read: designed as: OFF switch for flavin mononucleotide, no ligand.
Setting [2] is: ligand present: flavin mononucleotide, designed as: OFF switch for flavin mononucleotide.
Setting [3] is: designed as: ON switch for flavin mononucleotide, no ligand.
Where [4] appears, read: ligand present: flavin mononucleotide, designed as: ON switch for flavin mononucleotide.

As to “GUUGGCUGAGGAUAUGCUUGCGUGCGUUUGUGUCGCGGGUGACAUGAGGAUCACCCAUGUAGAAGGUGGUCGGC”, the “apparent Kd” value by setting is: under setting [1], 1530 nM; under setting [2], 980 nM.
As to “UGUUGUUCAGGAUAUGAUGUAUAAUACAUGAGGAUCACCCAUGUAGAUCCUGAAUUGGCGUCAGAAGGGAAUGUUG”, the “apparent Kd” value is 19.3 nM under setting [1] and 21.9 nM under setting [2].
For “ACGGCUGUCAGAGGAUAUGGUUACAUGAGGAUCACCCAUGUCAAGGGUCUAACUAAGUAUAACUACUAGAAGGCUGAUGGCCGA”, the “apparent Kd” value runs as follows: under setting [1], 674 nM; under setting [2], 350 nM.
As for “AUCGGCUGGCAGAAGGGCUAUGUGAUCCGGUUUUACAUGAGGAUCACCCAUGUAGCCUCGCGCUAGCAGGAUAUGCAACGGCUG”, the “apparent Kd” value by setting is: under setting [3], 175 nM; under setting [4], 40.4 nM.
In the case of “AGGUGAGCUCGAUGGCGACAUGAGGAUCACCCAUGUACGAUCAGAAGGGCUCGGGCAAGAAGUGGGCAGGAUAUGGUCGGUGCC”, the “apparent Kd” value under setting [1] came to 3.88 nM and the “apparent Kd” value under setting [2] was found to be 4.51 nM.
Take “UGAUAGGACAGAGGAUAUACGUGCUAGAGAUACUAGCAAAAUUUCCUCACAUGAGGAUCACCCAUGUAGAAGGCUGUCCUAUCG”: the “apparent Kd” value by setting is: under setting [1], 17.6 nM; under setting [2], 453 nM.
The corresponding values for “AAGCUCUGUGAGAAGGCGCCCUUUGCGGUUGGGCGAGGAUAUCACAUGAGGAUCACCCAUGUCGGUGCAUCAGACAGCGUAUAA” are 215 nM and 40.3 nM.
Regarding “UUUAUAUUCAGAGGAUAUUAAAGUAGUAUAACAUAAGAAGGCUGUUUGUUUUGUAAAGUAAUUCUACAUGAGGAUCACCCAUGU”, the “apparent Kd” value runs as follows: under setting [3], 20.9 nM; under setting [4], 17 nM.
Take “GCCAUCGCAUGAGGAUAUGCUCCCGUUUCGGGAGCAGAAGGCAUGUCAUAAGACAUGAGGAUCACCCAUGUAGAUAAGGUGGCA”: the “apparent Kd” value by setting is: under setting [3], 337 nM; under setting [4], 12.7 nM.
Take “UGAAUCAAUACAGGAUAUGGUGACGCACAUGAGGAUCACCCAUGUCCGCAGCGUGCUCAGCACGCCCAGAAGGGUAUUGAUCCG”: the “apparent Kd” value under setting [4] is 84.8 nM.
Regarding “GUAGCUACUAUUAUACAUGAGGAUCACCCAUGUUACAUGGGUAAGGAUAUUGAAGUUAUGAUUAUCAAGAAGGUACUAUGCUAC”, the “apparent Kd” value was determined as 511 nM under setting [3] and 118 nM under setting [4].
Turning to “GGAUAGGACAGAGGAUAUACCGAUAGGAUCUACUAUCGAACAAUUCUCACAUGAGGAUCACCCAUGUAGAAGGCUGUCCUAUCG”, the “apparent Kd” value runs as follows: under setting [1], 16.6 nM; under setting [2], 29.4 nM.
Regarding “AUAAAUAAGGCGCACAUGAGGAUCACCCAUGUACGGACUAGCAAGGAUAUCAGCGUCGGGUGCAAUGAGAAGGUGUGUGUCAAG”, the “apparent Kd” value came to 45.1 nM under setting [3] and 74.4 nM under setting [4].
As to “CGAAACUACGAGAAGGACAUGUGGUCCUUCAGUUACAUGAGGAUCACCCAUGUAGGAUAUCGUAGUUUCAGGAUCGUGAGAUCG”, the “apparent Kd” value came out at 45 nM under setting [1] and 19.4 nM under setting [2].
As for “AGAACAUGAGGAUCACCCAUGUUAAGGUCGGUAAAUAAGGGUGAGGAUAUGCUUAAAAUAAGGAAGCAGAAGGUGCUUGGUGCA”, the “apparent Kd” value runs as follows: under setting [3], 183 nM; under setting [4], 195 nM.
For the sequence “UGAUAGGACAGAGGAUAUACAGAUAGGAUCUACUAUCAAACAGUCCUAACAUGAGGAUCACCCAUGUAGAAGGCUGUCCUAUCU”, the “apparent Kd” value reads like this: under setting [1], 20.9 nM; under setting [2], 79.2 nM.
For “UGUUAAUAAGAGAAGGAGGACUUCAUGAGGAUCACCCAUGUGUUAGUACUUAGGAUAUUUAAUAACAUGAGGAUCACCCAUGUC”, the “apparent Kd” value was determined as 45.2 nM under setting [3] and 40.4 nM under setting [4].
As for “AAAAGGCUAGGAUAUACCAGUGGGUGUAAGAACUCAAAGUUACAUGAGGAUCACCCAUGUAGAAGGAGUAAAAU”, the “apparent Kd” value runs as follows: under setting [1], 17.1 nM; under setting [2], 40 nM.
With “GAUCAAAACACUCCUUACACUACAUGAGGAUCACCCAUGUAGCAGGAUAUCAUUGCUCCUCGCUGUGAGAAGGGCUACGGGCGG”, the “apparent Kd” value was found to be 8.92 nM under setting [1] and 15.6 nM under setting [2].
Turning to “UCAUGUUAAGGAUAUACAUGAGGAUCACCCAUGUUUGUUCAAAAUCUUAGAUCCCAAUGUAGAAGGUGGCUGUA”, the “apparent Kd” value is, setting by setting: under setting [1], 75.8 nM; under setting [2], 75.4 nM.
The corresponding values for “CGCACUGAUAGAGGAUAUGUUUAACAUGAGGAUCACCCAUGUGUACAAGUAUCAAUAUUUAUCAAACAGAAGGCUAUUAGUGCG” are 4.84 nM and 3.88 nM.
For the sequence “UUGGCGACGUAGAAGGGUGACAUGAGGAUCACCCAUGUGCCGAUAUUUCUCGAGAUAUGUCGGCCACAGGAUAUACGUGCCAUC”, the “apparent Kd” value reads like this: under setting [3], 59.3 nM; under setting [4], 31.9 nM.
As to “UGGAGGUCAGGAUAUGCAUGGCGGGACUUGCGUCGUGGCGUGCAGAAGGGACAUGAGGAUCACCCAUGUGGAGU”, the “apparent Kd” value under setting [1] was found to be 112 nM and the “apparent Kd” value under setting [2] is 77.4 nM.
With “GGGUACAUGGGAGGAUAUCCUCAAGAGACAUGAGGAUCACCCAUGUAUUAUAUGCCUCAUGGCAUGGAGAAGGCCCAUGUACCG”, the “apparent Kd” value under setting [3] amounted to 188 nM and the “apparent Kd” value under setting [4] amounted to 160 nM.
Regarding “CUAUAUAAUACCUCAUGUACAUGAGGAUCACCCAUGUUAACUAAGGAUAUAUAUAUAUUAAUAAUGUAGAAGGUAGUACUAUUU”, the “apparent Kd” value was 16 nM under setting [1] and 11.8 nM under setting [2].
For the sequence “GCACAUGGCAUAGGAUAUAGAUCGAUUGUUUAAAUAGGUAGUUGGACUUAACUAGAAGGAUGAAACAUGAGGAUCACCCAUGUA”, the “apparent Kd” value by setting is: under setting [3], 394 nM; under setting [4], 68 nM.
The corresponding values for “AGGAUAGGAAAAUUUGUCCAUUGUACAGAAGGCCAACAUGAGGAUCACCCAUGUAAGAAAAGGAUGGAGGAUAUGUAUAGGGCC” are 37.6 nM and 10.6 nM.
For “CUAGUACAUGAGGAUCACCCAUGUCAGGAUAUUGGAUAUGCCUUGGAAUACGUGUUUACAAGAAGGGACUAUAG”, the “apparent Kd” value under setting [1] is 18.7 nM and the “apparent Kd” value under setting [2] was found to be 19.2 nM.
Regarding “AGCGAGGCAGGAUAUACAUGAGGAUCACCCAUGUGCUUGCAUGGCGUGGAAUGUCGAGGUAGAAGGGCCAUGCC”, the “apparent Kd” value is, setting by setting: under setting [1], 21.3 nM; under setting [2], 26.1 nM.
The corresponding values for “GUCGUUGUCUGGUCGAGGAUAGGGCAGGAUAUACAUGAGGAUCACCCAUGUGAAGCGCGAAGGAGGUAGAAGGGCCCACGUCAU” are 14.7 nM and 14.8 nM.
Regarding “AUUAAACAUGAGGAUCACCCAUGUCAACAAAGUCGAGGAUAUGGGCAUAUUAUCUUAUAACCAGAAGGCGAAUAAU”, the “apparent Kd” value is, setting by setting: under setting [3], 222 nM; under setting [4], 37 nM.
As for “CCUCCACAGGAGGAUAUCAUCAAACUAUUGUGAUGAGAAGGCCUGACAUGAGGAUCACCCAUGUUAUCGUGAUG”, the “apparent Kd” value by setting is: under setting [1], 56 nM; under setting [2], 185 nM.
Turning to “AUAUUGUGAGGAUAUGAACUUAGUAUCGAAAGAUACUAAGAUCAGAAGGCACAUGAGGAUCACCCAUGUUUCUC”, the “apparent Kd” value came to 77.5 nM under setting [1] and 402 nM under setting [2].
On to “CGGCAAGUCACAGGAUAUGGUGAUGUACAUGAGGAUCACCCAUGUCCGUCUUCUCUCACAAGAUGCCAGAAGGGUGACCUCCGG”, for which the “apparent Kd” value worked out at 760 nM under setting [3] and 131 nM under setting [4].
As for “UAGGACUACGUAGGAUAUGUAGUAGAUUACUACAUGAGGAUCACCCAUGUAAGCAUGUGAUUAGGACAGAAGGACGUGGUAAAU”, the “apparent Kd” value runs as follows: under setting [3], 24.8 nM; under setting [4], 8.91 nM.
For “GCCAUCGCAUGAGGAUAUCCUCAGCUUUGCUGAGGAGAAGGCAUGUCAAUAGACAUGAGGAUCACCCAUGUAGUUAAGAUGGCA”, the “apparent Kd” value by setting is: under setting [3], 692 nM; under setting [4], 81.3 nM.
Turning to “GUUUAUUUACAGAAGGUGUUUUACAUGAGGAUCACCCAUGUUUAAAUUUAUAAAGAAUUUAUUUACAAGGAUAUGUACAAUUUU”, the “apparent Kd” value is 34.1 nM under setting [3] and 19 nM under setting [4].
“CCCAUGUUAGGAUAUAUGGAAGGGCGGACGGGCGCCCUUAGGUAGAAGGAACAUGAGGAUCACCCAUGUAAUAA”: the “apparent Kd” value by setting is: under setting [1], 171 nM; under setting [2], 161 nM.
“GCAAGAAUAGGAUAUACACCAUGUCAGCUUCUAUACAACGCACAUGAGGAUCACCCAUGUAGAAGGGUUCUCUC”: the “apparent Kd” value runs as follows: under setting [1], 553 nM; under setting [2], 504 nM.
For “AGAAACUACGAGAAGGACAUGUGGUCCUUCAGAAACAUGAGGAUCACCCAUGUAGGAUAUCGUAGUUUCAGGAUCGUGAGAUCA”, the “apparent Kd” value reads like this: under setting [1], 54.4 nM; under setting [2], 20.8 nM.
For the sequence “AGUACUACAGGAUAUACAUGAGUGAUACUCAUAUACCUACUACAUGAGGAUCACCCAUGUAGAAGGGUAGUACA”, the “apparent Kd” value reads like this: under setting [1], 14.9 nM; under setting [2], 11.7 nM.
As for “UCCGAACAUGAGGAUCACCCAUGUCUAAUACGUCAAGGAUAUGGGCGCGGAGAACCGCAACCAGAAGGUGAGAAAU”, the “apparent Kd” value under setting [3] turned out to be 507 nM and the “apparent Kd” value under setting [4] was determined as 89.4 nM.
With “UAUAUAUAGUAAGGAUAUGUAUUUAUGUUAUAAACAGAAGGUACUGACAUGAGGAUCACCCAUGUUUUAGUGUGGGCAUGUAGA”, the “apparent Kd” value reads like this: under setting [1], 87.9 nM; under setting [2], 122 nM.
On to “CCCUACACCGAGAAGGGCACGUAUUGAAGAGGGUGCCAGGAACAUCACAUGAGGAUCACCCAUGUGCAGGAUAUCGGCAGGAAC”, for which the “apparent Kd” value under setting [1] came out at 9.41 nM and the “apparent Kd” value under setting [2] stood at 19.9 nM.
Regarding “GUUUAGUGAGGAUAUGUGGCAUAGAUCGAGCGCGGUCGGCUACAGAAGGCACAUGAGGAUCACCCAUGUUUCUC”, the “apparent Kd” value reads like this: under setting [1], 39.9 nM; under setting [2], 498 nM.
With “AAGUAGAUCCGAGGAUAUACAAGGCGGAAAUGCUACAUGAGGAUCACCCAUGUAGAAGGCGGAUCUACAGGUACUAAAGUACCA”, the “apparent Kd” value was determined as 6.71 nM under setting [1] and 19.3 nM under setting [2].
Taken in the same sequence, the figures for “GCUGCAAAGUAAGGAUAUGCCUAGGAAACCUAGGCAGAAGGUACAUGAGGAUCACCCAUGUUAACCCAAAGGGAAUAAAGCAGC” were 15.8 nM and 25.3 nM.
The corresponding values for “AAUUAUUUUUGAGGAUAUCGUGGUGAAACACCACGAGAAGGCGAGAUACACAUGAGGAUCACCCAUGUGAGCCUGAUGCUUAUG” are 16.1 nM and 14.4 nM.

For the origin of these results see the EternaBench riboswitch data.
